CSN deneddyl inh = blocks human CSN-mediated cullin deneddylation. Q92905. Purified CSN, SCF-Nedd8-OG deneddylation, fluorescence polarization. inhibition, % at 12.5 µM. actives 0.38% (n = 360,000);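 active = pattern-corrected inhibition above about 35%, with an unprinted fluorescence ratio check between 0.5 and 1.5, limit read from the data, passing the limit was not always enough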
Target sequence (Q92905 whole entry, looked up, one chain of several): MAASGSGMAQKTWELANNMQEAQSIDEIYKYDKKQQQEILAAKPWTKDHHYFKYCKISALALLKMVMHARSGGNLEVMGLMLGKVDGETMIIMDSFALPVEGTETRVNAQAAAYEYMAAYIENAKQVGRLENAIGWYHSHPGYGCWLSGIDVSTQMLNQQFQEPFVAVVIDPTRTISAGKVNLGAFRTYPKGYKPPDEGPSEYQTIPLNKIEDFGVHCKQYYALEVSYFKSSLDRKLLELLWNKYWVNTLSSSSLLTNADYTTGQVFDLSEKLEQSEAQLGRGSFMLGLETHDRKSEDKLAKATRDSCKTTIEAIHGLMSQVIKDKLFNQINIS
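Material: human Csn5 produced in HEK293T cells; Input: enzyme 0.24 nM; Reagent: SCFSkp2-Nedd8OG substrate at 10 nM final; Dosing: 12.5 µM compound; Incubation: 90 min reaction at room temperature; Detection: fluorescence polarization of the substrate; Evaluation: % inhibition of substrate cleavage by Csn5; Control set: substrate-only high control, full reaction low control.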
Rpn11 block = blocks the human proteasome subunit Rpn11; O00487; human 26S proteasome, Ub4-pepOG fluorescence polarization; 20S core pre-blocked with epoxomicin; calls only at 20 µM; actives 0.59% (n = 360,000);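 active = inhibition at 20 µM, scaled to each plate's controls, above about 33%, limit read from the data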
HNF4A DNA FP = change in binding of human HNF4 alpha to DNA. P41235. actives 0.3% (n = 360,000). activity change, % at 10 µM. HNF4a-FITC DNA binding, fluorescence polarization, 1 h; in the data active = activity change above about 30%, passing the limit was not always enough
TPT1 inhibitor = inhibitors of Candida albicans tRNA 2'-phosphotransferase TPT1; actives 0.81% (n = 300,000); AID 1962; inhibition, % at 5 µM; recombinant caTPT1, FP RNA substrate dephosphorylation;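 active = inhibition above the mean of all tested compounds plus 3 SD, set per screening campaign, cut at about 24% in these data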
CSN5 deneddyl = Csn5 (human) deneddylation inhibition, single-concentration validation; inhibition, % at 16.6 µM; Csn5 deneddylation of SCF-Nedd8OG, fluorescence polarization, 90 min; actives 62% (n = 540); AID 720654; shares compounds with CSN deneddyl inh; in the data active = inhibition above about 50%
MMP2 cntr CSN = blocks human MMP-2 in a CSN deneddylation counter-screen | inhibition, % at 16.6 µM | shares compounds with CSN deneddyl inh | actives 33% (n = 540) | recombinant MMP-2, FRET substrate fluorescence, 60 min;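 active = corrected plate-normalized z-score of 5 or more, or -5 or less, or inhibition of 15% or more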
Thrombin counter = counter-screen for CSN deneddylation inhibitors: bovine thrombin inhibition | AID 720656 | shares compounds with CSN deneddyl inh | bovine thrombin cleavage of Ub4-pepOG, fluorescence polarization | actives 49% (n = 540) | inhibition, % at 16.6 µM;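 active = inhibition at or above a set limit, with a fluorescence interference ratio between 0.5 and a set maximum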
Hits are given with their value; – = inactive; · = not tested or not shown; + = active, no number; ! = not active in a repeat. In the library only some 1.5% were active in any assay of this set; here they are far more common.

SMILES	CSN deneddyl inh	Rpn11 block	HNF4A DNA FP	TPT1 inhibitor	CSN5 deneddyl	MMP2 cntr CSN	Thrombin counter
COC1=C/C(=C/c2c(N)n3nc(-c4ccc(C)cc4)sc3nc2=O)C=CC1=O	78	·	60	·	·	–	76
CC1(Cc2ccc(F)cc2)C(=O)Nc2ccc(S(=O)(=O)NC3CCCCC3)cc21 (centres undefined)	–	–	–	·	·	·	·
CSc1nc(SCC(=O)O)c2sc3nc(-c4ccccc4)c4c(c3c2n1)CCC4	64	–	–	·	–	30	–
O=C(Nc1ccc(Nc2ccncc2)cc1)c1ccc(Nc2ccnc3ccc([N+](=O)[O-])cc23)cc1[N+](=O)[O-]	54	–	–	–	·	36	–
COc1ccccc1Nc1cc2cc(Br)ccc2c(=O)[nH]1	53	–	–	–	70	–	–
COc1ccc(C2C(C#N)=C(N)Oc3c2oc(CO)cc3=O)cc1 (centres undefined)	–	–	–	–	·	·	·
Cc1ccc(C2=NN(S(=O)(=O)c3ccccc3)C(c3ccccc3O)C2)cc1 (centres undefined)	61	·	80	·	57	–	56
Cc1cccc(NS(=O)(=O)c2ccc(C)c(C(=O)NCCCN3CCOCC3)c2)c1	–	–	–	·	·	·	·
O=C1CCCC2=C1C(c1ccco1)Nc1ccc3ccccc3c12 (centres undefined)	40	–	–	–	·	17	–
CCCS(=O)(=O)NC(=O)C1(C)CCN1C(=O)Cc1ccc(Cl)cc1Cl (centres undefined)	–	–	–	·	·	·	·
CCCCn1c(/C=C/c2ccco2)nc2ccccc21	–	–	–	–	·	·	·
Cc1ccc(CN2C(=O)N/C(=C\c3ccc(N4CCOCC4)cc3)C2=O)cc1	–	–	–	–	·	·	·
COc1ccccc1N(CC(=O)NCc1ccco1)S(=O)(=O)c1ccc(C)cc1	44	–	–	–	62	28	–
O=C(O)CN1C(=O)/C(=C\c2cc(Br)ccc2OCc2ccccc2Cl)SC1=S	38	–	–	–	–	–	–
CCOC1=C/C(=C/c2c(N)n3nc(-c4ccccc4)sc3nc2=O)C=CC1=O	41	·	–	·	–	–	64
COc1ccc(OC)c(S(=O)(=O)NCC(=O)NC2CCCCCC2)c1	–	–	–	·	·	·	·
COc1cc2c(C#N)c(N3CCCC3)nc(N)c2c(N)n1	35!	–	–	–	67	-45	–
CCCC1(C(=O)OC)NC(c2ccc(OC)cc2OC)C2C(=O)N(c3cccc(C(C)=O)c3)C(=O)C21 (centres undefined)	–	–	–	–	·	·	·
O=C(COc1ccc(F)cc1Cl)N(Cc1nnc(-c2ccccc2Cl)o1)C1CC1	–	–	–	–	·	·	·
Cc1cccc(N2CCN(C(=S)Nc3ccc4nc(N5CCN(C)CC5)cc(C)c4c3)CC2)c1C	36	–	59	·	97	–	–
CCN(Cc1ccc(OC)c(F)c1)C(=O)/C=C/c1ccc(S(=O)(=O)N2CCOCC2)cc1	–	–	–	·	·	·	·
O=C(C1=C(O)C(=O)N(c2nc3ccc(Cl)cc3s2)C1c1ccco1)c1ccco1 (centres undefined)	44	·	–	·	53	–	15
CC(=NO)c1ccc2c(c1)Cc1cc([N+](=O)[O-])ccc1-2	–	–	–	·	·	·	·
C=CCOc1ccc(Br)cc1/C=C1/SC(=Nc2ccc(C(=O)O)cc2)NC1=O	36	–	–	·	97	–	–
CCC(=O)Nc1ccc(C(=O)COC(=O)c2nc3nccc(C)n3n2)cc1	44	–	–	·	·	–	–
CCCCC(=O)N1CCN(c2nc3ccc(F)cc3s2)CC1	–	–	–	–	·	·	·
CCCCN1C(=O)/C(=C/C=C2\SCCN2C)SC1=S	–	·	–	·	·	·	·
CSc1ccc(C2C(C#N)=C(N)Oc3c2ccc(=O)c2c(C)oc(C)c32)cc1 (centres undefined)	49	·	–	40	95	–	–
COc1ccc(/C=C(\C#N)C(=O)N2COCC2(C)C)cc1	–	–	–	–	·	·	·
C#CCOCCOCCOCCNc1nc(N2CCN(C(=O)[C@H](CCC(=O)O)n3cc(C(N)[C@H](C)CC)nn3)CC2)nc(N2CCN(C(=O)[C@H](Cc3cc4ccccc4[nH]3)n3cc(C(N)[C@H](C)CC)nn3)CC2)n1 (some centres undefined)	·	·	·	–	·	·	·

Bioassay records from PubChem BioAssay.
